Measurements pooled from the literature.
Each line is one published result; the experiments were not run side by side.
Target: Vascular endothelial growth factor receptor 1 (FLT1, Homo sapiens, UniProt P17948)

SMILES	test	conditions	quantity	result
CC1CCCN1c1nccc(-c2cnn3ncccc23)n1 (stereo not drawn)	binding	1 µM	remaining binding	100%
CCCOc1ccc(OC)c(F)c1C(=O)c1ccc(C(=O)N[C@@H]2CNC[C@H]2NC(=O)c2ccc3[nH]ncc3c2)cc1	enzyme activity, inhibitor	10 µM	remaining activity	35%
CSc1cccnc1N1CCN(Cc2nc3ccccc3[nH]2)CC1	cell-free assay, competition with immobilised ligand	1 µM	remaining binding	100%
CN(c1ncccc1CNc1nc(Nc2ccc3c(c2)CC(=O)N3)ncc1C(F)(F)F)S(C)(=O)=O	enzyme activity, inhibitor	1 µM	inhibition	80%
Cc1ccc(C(=O)NCc2ccsc2)cc1C#Cc1cn(C(C)C)c2ncnc(N)c12	enzyme activity, inhibitor	1 µM	activity vs control	-1%
COc1cc(Nc2cnc(C#N)c(O[C@H](C)CN(C)C)n2)ncc1-c1cnn(C)c1	enzyme activity, inhibitor, radiometric	10 µM	remaining activity	31%
Cc1cc(-n2nc(Cc3cc(F)cc(C(F)(F)F)c3)nc2C)ccc1C(N)=O	cell-free assay, competition with immobilised ligand	1 µM	remaining binding	100%
O=C1Nc2ccc(Cl)cc2C1=Cc1cc(Cl)c(O)c(Cl)c1	cell-free assay	0.5 µM	remaining signal	85%
C[C@H](c1ccc(F)cc1)N(Cc1cccc(C(=O)O)c1)C(=O)c1cnc2ccccc2c1	cell-free assay, competition with immobilised ligand	1 µM	remaining binding	100%
Cc1ccc(-n2nc(C(C)(C)C)cc2NC(=O)Nc2ccc(OCCN3CCOCC3)c3ccccc23)cc1	enzyme activity, inhibitor	10 µM	inhibition	96%
Cc1sc(C(=O)NC2COC2)cc1-n1cc(NC(=O)Nc2c(F)cccc2Cl)cn1	enzyme activity, inhibitor	10 µM	remaining activity	84.1%
Nc1nc(NC2CCCCC2)sc1C(=O)c1ccccc1	enzyme activity, inhibitor	10 µM	remaining activity	57%
CC(C)(C)c1nc2c(s1)c1nc(N)ncc1c1ccc(NS(=O)(=O)c3c(F)cccc3F)c(F)c12	enzyme activity, inhibitor, radiometric	1 µM	remaining activity	111%
CCOc1cc(-c2nncn2C)ccc1Nc1ncc2cc(C)nc(NCC(C)(C)C)c2n1	enzyme activity, inhibitor, FRET	1 µM	inhibition	< 15%
CCN(CC)c1ccc(C2=NNC(=O)CC2C)cc1[N+](=O)[O-] (stereo not drawn)	enzyme activity, inhibitor	10 µM	remaining activity	104%
Cc1ccc(Nc2nccc(N(C)c3ccc4c(C)n(C)nc4c3)n2)cc1S(N)(=O)=O	enzyme activity, inhibitor	0.3 µM	inhibition	100%
CNC(=O)c1cc2c(Oc3ccc(NC(=O)C4(C(=O)Nc5ccc(F)cc5)CC4)cc3)ccnc2cc1OC	enzyme activity, inhibitor, radiometric	1 µM	inhibition	106%
Nc1ncnc2occ(-c3ccc(NC(=O)Nc4cc(C(F)(F)F)ccc4F)cc3)c12	cell-free assay	20 µM	remaining signal	0.55%
COc1cc2ncnc(Nc3ccc(Oc4ccccc4)c(C)c3C)c2cc1OC	enzyme activity, inhibitor	1 µM	inhibition	0%
CCCS(=O)(=O)Nc1ccc(F)c(C(=O)c2c[nH]c3ncc(-c4ccc(Cl)cc4)cc23)c1F	enzyme activity, inhibitor	1 µM	inhibition	< 10%
CS(=O)(=O)N1CCCC(NC(=O)[C@H](CCC2CCCCC2)NC(=O)c2ccc(CNc3ncnc4c3nnn4-c3ccccc3)cc2)C1 (stereo partly drawn)	cell-free assay, competition with immobilised ligand	0.1 µM	remaining binding	86%
C=CC(=O)Nc1cc(Nc2nccc(Nc3cc(Cl)c(F)cc3C(C)(C)O)n2)c(OC)cc1N1CC[C@@H](N(C)C)C1	enzyme activity, inhibitor	1 µM	inhibition	0%
Cc1nccc(COC(=O)N2C[C@@H]3[C@@H](CNC(=O)c4ccc5[nH]nnc5c4)[C@@H]3C2)n1	cell-free assay, competition with immobilised ligand	1 µM	remaining binding	100%
CCN(CC)CCNC(=O)c1c(C)[nH]c(/C=C2\C(=O)Nc3ccc(F)cc32)c1C	enzyme activity, inhibitor	0.3 µM	inhibition	99%
CC(C)CC(=O)N1CCc2nc(-c3ccc(Br)cc3)nc(N(C)Cc3ccccc3)c2C1	cell-free assay, competition with immobilised ligand	0.1 µM	remaining binding	100%
CC(C)(C)C(=O)c1sc(NC2CCCCC2)nc1N	enzyme activity, inhibitor	10 µM	remaining activity	82%
C[C@@H](c1cccc(C#N)c1)n1cc(Cl)cc(C(N)=O)c1=N	cell-free assay, competition with immobilised ligand	1 µM	remaining binding	100%
O=C1NC(=O)c2cc(Nc3ccc(F)cc3)c(Nc3ccc(F)cc3)cc21	cell-free assay	0.5 µM	remaining signal	81.5%
N#CC1(c2ccccn2)CCN(Cc2cc(C(=O)N3CCCC3)c(=O)n3ccccc23)CC1	cell-free assay, competition with immobilised ligand	1 µM	remaining binding	100%
CNCc1ccc(-c2cc(-c3nc(-c4ccc(S(=O)(=O)C(C)C)cc4)cnc3N)on2)cc1	enzyme activity, inhibitor	2 µM	inhibition	83%
